Test results as given in PubChem BioAssay AID493091 (Sanford-Burnham Center for Chemical Genomics, 2011).
Screen size: about 340,000 compounds; about 3,000 (0.88%) were called active. The full list was thinned out, with actives kept by preference. Unmarked numbers belong to inactive results.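 The calls were made as follows: active = inhibition above about 50% at 20 µM (limit read from the data); inactive = the rest.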

Each molecule was assayed against Carboxy-terminal domain RNA polymerase II polypeptide A small phosphatase 1 (Homo sapiens) (UniProt Q9GZU7) (assay: inhibition of human SCP1 dephosphorylation activity – biochemical, colorimetric, uHTS, primary screen (AID 493091;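 also: plate controls were DMSO wells with enzyme for no effect and wells lacking enzyme for full effect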)). Settings: Recombinant Scp1, phosphopeptide, malachite green phosphate absorbance; at 20 µM; stronger effect = higher value.
Carboxy-terminal domain RNA polymerase II polypeptide A small phosphatase 1 (Homo sapiens), sequence (Q9GZU7 76-261 limits assumed): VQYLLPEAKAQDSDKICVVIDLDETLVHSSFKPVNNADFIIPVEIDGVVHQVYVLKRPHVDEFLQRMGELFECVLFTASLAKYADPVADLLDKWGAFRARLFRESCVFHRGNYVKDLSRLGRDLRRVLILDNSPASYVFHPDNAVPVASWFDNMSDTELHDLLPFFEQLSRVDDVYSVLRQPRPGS
Method in brief: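 Assay system: SCP-1 catalytic fragment, aa 76-261 | Buffer or medium: Tris acetate buffer pH 5.5 with MgCl2 and Tween-20 | Compound: One concentration, 20 µM, with 1.0% DMSO | Also added: Phospho 17-mer peptide substrate | Signal: Absorbance at 630 nm | Incubation: 45 min enzyme reaction at room temperature | Measure: % inhibition of SCP-1 phosphate liberation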

Compound | inhibition
O=C(Cc1ccc(Cl)cc1)NCCN1CCN(C(=O)Cc2ccc(Cl)cc2)CC1 | -8.32%
CCN(CC)CCOC(=O)c1cc2cc(COC)ccc2o1 | 70.7% (active)
CC(=O)N(C1=NCCCS1)c1ccccc1F | -8.48%
CC(=O)Nc1ccc(C(=O)C(Cc2ccccc2)N(C)C)cc1 (stereo not given) | -12.1%
O=C1NC(=O)N(Cc2ccco2)C(=O)/C1=C\c1ccc(-c2ccc(F)cc2)o1 | 5.05%
CN1CCN(Cc2ccc(OC(F)(F)F)cc2)CC1 | 22.4%
COc1cccc(N2C(=O)NC(=O)/C(=C\c3ccc([N+](=O)[O-])s3)C2=O)c1 | 17.3%
CN(C)C(=O)Oc1ccc2c(c1)O/C(=C\c1ccccc1)C2=O | -15.9%
O=c1[nH]c(=O)n(-c2ccc(F)cc2)c(O)c1C=NCCN1CCCCC1 | -0.8%
COc1ccccc1N=Nc1c(O)[nH]c(=S)[nH]c1=O | 9.19%
CC1CNCCN1c1ccc(Cl)cc1 (stereo not given) | 2.17%
COc1ccc(N2C(=O)/C(=C/c3ccco3)C(=O)NC2=S)cc1 | 92.7% (active)
O=c1[nH]c(=O)n(CCc2ccccc2)c(O)c1/C=N/N1CCOCC1 | -5.04%
Cc1ccc(S(=O)(=O)N(C)c2ccc(C(=O)NCC3(N(C)C)CCCCC3)cc2)cc1 | -2.43%
Cc1ccc(C)c(NC2=NCCCS2)c1 | -6%
O=c1[nH]c(=O)n(CCc2ccc(F)cc2)c(O)c1/C=N/N1CCCCC1 | 51% (active)
COc1ccccc1N=C1SCCCN1C | 95.3% (active)
CCN(CC)C(=O)Oc1ccc(NC(=O)N2CCOCC2)cc1 | -3.55%
Nc1ccc(Cc2ccc(N)c(Cl)c2)cc1Cl | -6.26%
COc1ccc2c(c1)NP(=S)(c1ccccc1)N2 (stereo not given) | 0.52%
CSc1ccc(C(=O)C2CCCN(Cc3ccn[nH]3)C2)cc1 (stereo not given) | -7.2%
COC(=O)C1=C(c2cc3ccccc3s2)C[C@@H]2CC[C@H]1N2C(=O)NCc1cccc2ccccc12 | -7.13%
O=C(O)CCn1cc(C=C2C(=O)NC(=S)NC2=O)c(-c2cccc(Br)c2)n1 | 69.2% (active)
O=C(NCC(c1cccnc1)N1CCN(c2ccccc2)CC1)Oc1ccccc1 (stereo not given) | -0.44%
Cc1ccc(C2CN(C)CC2C(=O)c2ccc(F)cc2)cc1 (stereo not given) | 2.83%
